In ChEMBL document CHEMBL1156339, “A virtual screening hit reveals new possibilities for developing group III metabotropic glutamate receptor agonists” (J Med Chem, 2010):
Activity calls are given as the source filed them. The calls are words filed in the database; no cut-off is given here.

Legend:
[1] = target: Metabotropic glutamate receptor 5 (Rattus norvegicus) (UniProt P31424); assay: Agonist activity at rat mGlu5 receptor expressed in HEK293 cells; type: functional, cell-based
Method in brief: (§1)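 Receptor transiently electroporated into HEK293 cells (DMEM, 10% FCS, penicillin/streptomycin) with EAAC1 transporter, plated in 96-well plates; tested for agonist or antagonist activity coupled to PLC, read out by IP or Fluo-4 Ca2+ assays.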

[2] = target: Metabotropic glutamate receptor 1 (Rattus norvegicus) (UniProt P23385); assay: Agonist activity at rat mGlu1 receptor expressed in HEK293 cells; type: functional, cell-based; method in brief: as §1
[3] = target: T1, Metabotropic glutamate receptor 6 (Rattus norvegicus, UniProt P35349); assay: Agonist activity at rat mGlu6 receptor expressed in HEK293 cells co-transfected with G-protein alpha and EAAC1 assessed as increase in intracellular calcium level after 1 hr by fluorescence microplate reader; type: functional, cell-based
T1 sequence (P35349 whole entry): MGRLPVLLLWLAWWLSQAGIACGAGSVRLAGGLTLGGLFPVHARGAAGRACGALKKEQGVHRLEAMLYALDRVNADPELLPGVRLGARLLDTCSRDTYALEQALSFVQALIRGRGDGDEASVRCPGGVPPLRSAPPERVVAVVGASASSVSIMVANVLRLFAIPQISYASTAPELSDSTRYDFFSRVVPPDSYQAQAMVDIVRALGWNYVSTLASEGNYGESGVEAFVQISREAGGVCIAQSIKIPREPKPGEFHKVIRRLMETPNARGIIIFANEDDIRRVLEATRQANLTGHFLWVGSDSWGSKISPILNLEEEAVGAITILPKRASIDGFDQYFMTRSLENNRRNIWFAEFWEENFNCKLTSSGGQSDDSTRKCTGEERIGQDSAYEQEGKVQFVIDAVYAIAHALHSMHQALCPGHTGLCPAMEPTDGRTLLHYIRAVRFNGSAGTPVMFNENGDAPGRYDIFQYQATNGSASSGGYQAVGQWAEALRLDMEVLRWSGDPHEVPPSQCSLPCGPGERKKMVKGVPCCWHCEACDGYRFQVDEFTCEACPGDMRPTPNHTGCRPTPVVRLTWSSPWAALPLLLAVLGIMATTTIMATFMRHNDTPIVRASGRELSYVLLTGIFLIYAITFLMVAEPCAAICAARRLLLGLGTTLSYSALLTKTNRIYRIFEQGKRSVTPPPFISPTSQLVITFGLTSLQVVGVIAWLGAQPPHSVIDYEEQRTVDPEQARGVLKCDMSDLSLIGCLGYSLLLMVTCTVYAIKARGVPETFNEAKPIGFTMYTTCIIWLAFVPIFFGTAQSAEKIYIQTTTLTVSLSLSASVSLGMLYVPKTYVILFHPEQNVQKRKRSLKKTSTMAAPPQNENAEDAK
Method in brief: (§2)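 HEK293 cells electroporated with rat receptor plus chimeric G-protein alpha subunit and EAAC1, grown 24 h in polyornithine-coated plates in glutamate/glutamine-free medium. Cells loaded 1 h at 37 °C with Fluo-4 AM in HBSS with 2.5 mM probenecid, washed. Agonist added after 20 s of recording. Fluorescence read at ex 485/em 525 nm over a concentration range, triplicate points. EC50 given as mean ± SEM of n experiments.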

[4] = target: T2, Metabotropic glutamate receptor 8 (Rattus norvegicus, UniProt P70579); assay: (§3) Agonist activity at rat mGlu8 receptor expressed in HEK293 cells co-transfected with G-protein alpha and EAAC1 assessed as increase in intracellular calcium level after 1 hr by fluorescence microplate reader; type: functional, cell-based; method in brief: as §2
T2 sequence (P70579 whole entry): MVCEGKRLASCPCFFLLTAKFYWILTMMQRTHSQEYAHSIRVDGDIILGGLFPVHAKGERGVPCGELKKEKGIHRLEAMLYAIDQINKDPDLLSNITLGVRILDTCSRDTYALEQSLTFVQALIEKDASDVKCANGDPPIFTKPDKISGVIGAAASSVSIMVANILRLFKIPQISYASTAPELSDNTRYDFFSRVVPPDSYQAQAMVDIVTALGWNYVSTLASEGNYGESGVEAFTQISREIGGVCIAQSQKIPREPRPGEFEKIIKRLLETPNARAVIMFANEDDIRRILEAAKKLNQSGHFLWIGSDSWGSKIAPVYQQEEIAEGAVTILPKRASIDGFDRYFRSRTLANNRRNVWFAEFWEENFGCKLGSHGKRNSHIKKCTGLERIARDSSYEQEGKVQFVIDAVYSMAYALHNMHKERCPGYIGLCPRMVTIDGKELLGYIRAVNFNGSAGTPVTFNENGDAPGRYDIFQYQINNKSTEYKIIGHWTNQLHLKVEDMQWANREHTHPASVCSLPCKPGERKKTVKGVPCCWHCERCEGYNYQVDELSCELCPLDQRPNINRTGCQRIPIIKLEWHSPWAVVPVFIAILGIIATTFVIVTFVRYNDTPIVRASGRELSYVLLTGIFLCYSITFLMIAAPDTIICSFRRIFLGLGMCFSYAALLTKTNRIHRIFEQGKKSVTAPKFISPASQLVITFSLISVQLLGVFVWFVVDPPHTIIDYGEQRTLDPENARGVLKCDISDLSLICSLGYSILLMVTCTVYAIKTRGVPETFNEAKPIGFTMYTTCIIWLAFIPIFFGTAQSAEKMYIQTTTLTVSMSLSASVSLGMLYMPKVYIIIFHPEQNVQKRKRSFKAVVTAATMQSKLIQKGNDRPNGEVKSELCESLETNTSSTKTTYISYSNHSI

[5] = target: T3, Metabotropic glutamate receptor 4 (Rattus norvegicus, UniProt P31423); assay: (§4) Agonist activity at rat mGlu4 receptor expressed in HEK293 cells co-transfected with G-protein alpha and EAAC1 assessed as increase in intracellular calcium level after 1 hr by fluorescence microplate reader; type: functional, cell-based; method in brief: as §2
T3 sequence (P31423 whole entry): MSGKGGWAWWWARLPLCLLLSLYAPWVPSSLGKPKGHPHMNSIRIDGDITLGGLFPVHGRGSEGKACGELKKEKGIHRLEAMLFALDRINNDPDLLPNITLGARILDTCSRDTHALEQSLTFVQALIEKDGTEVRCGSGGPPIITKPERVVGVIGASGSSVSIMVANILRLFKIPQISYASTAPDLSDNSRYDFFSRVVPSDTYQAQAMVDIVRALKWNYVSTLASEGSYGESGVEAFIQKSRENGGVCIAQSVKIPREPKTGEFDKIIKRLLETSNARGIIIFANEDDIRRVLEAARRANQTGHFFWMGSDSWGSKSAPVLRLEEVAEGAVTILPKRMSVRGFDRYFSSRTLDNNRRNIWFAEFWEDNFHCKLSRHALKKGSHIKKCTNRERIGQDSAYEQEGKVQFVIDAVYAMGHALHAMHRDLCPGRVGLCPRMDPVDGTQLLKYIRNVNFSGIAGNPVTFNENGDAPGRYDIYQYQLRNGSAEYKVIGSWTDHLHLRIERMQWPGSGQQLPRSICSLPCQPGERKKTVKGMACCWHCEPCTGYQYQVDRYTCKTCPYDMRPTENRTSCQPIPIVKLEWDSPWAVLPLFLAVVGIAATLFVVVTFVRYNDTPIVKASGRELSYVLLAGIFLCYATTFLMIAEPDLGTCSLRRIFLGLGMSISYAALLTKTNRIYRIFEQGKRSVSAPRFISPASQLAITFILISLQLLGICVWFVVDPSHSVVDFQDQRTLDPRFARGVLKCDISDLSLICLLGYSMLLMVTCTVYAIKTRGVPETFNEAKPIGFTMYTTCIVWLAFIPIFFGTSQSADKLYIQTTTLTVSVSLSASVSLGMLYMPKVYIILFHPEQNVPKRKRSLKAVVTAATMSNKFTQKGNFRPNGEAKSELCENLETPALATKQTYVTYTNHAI

[6] = target: T2, Metabotropic glutamate receptor 8; assay: Agonist activity at rat mGlu8 receptor expressed in HEK293 cells co-transfected with G-protein alpha and EAAC1 assessed as increase in intracellular inositol phosphate accumulation after 1 hr by scintillation counting; type: functional, cell-based
Method in brief: (§5)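 Rat receptor, chimeric G-protein alpha subunit and EAAC1 electroporated into HEK293 cells and grown 24 h in polyornithine-coated plates in glutamate/glutamine-free medium. Labelled overnight with 3H-myoinositol from 6 h post-transfection. Ambient glutamate degraded with glutamate-pyruvate transaminase, then agonist applied 30 min. Lysis 1 h in cold 0.1 M formic acid. 3H-IP isolated on Dowex and counted. IP normalised to IP plus membrane radioactivity, triplicate; mean ± SEM of n experiments.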

[7] = target: T3, Metabotropic glutamate receptor 4; assay: Agonist activity at rat mGlu4 receptor expressed in HEK293 cells co-transfected with G-protein alpha and EAAC1 assessed as increase in intracellular inositol phosphate accumulation after 1 hr by scintillation counting; type: functional, cell-based; method in brief: as §5
[8] = target: Metabotropic glutamate receptor 7 (Rattus norvegicus) (UniProt P35400); assay: (§6) Agonist activity at rat mGlu7 receptor expressed in HEK293 cells co-transfected with G-protein alpha and EAAC1 assessed as increase in intracellular calcium level after 1 hr by fluorescence microplate reader; type: functional, cell-based
Method in brief: (§7)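 Rat mGlu7 electroporated into HEK293 cells with a chimeric G-protein α subunit and EAAC1. Cells were grown 24 h on polyornithine in glutamate/glutamine-free medium, then loaded with Fluo-4 AM in HBSS with 2.5 mM probenecid for 1 h at 37 °C and washed. Agonist was added 20 s into recording, and fluorescence was read at ex 485/em 525 nm. Points were run in triplicate across a concentration series to give EC50.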

[9] = target: Metabotropic glutamate receptor 2 (Rattus norvegicus) (UniProt P31421); assay: Agonist activity at rat mGlu2 receptor expressed in HEK293 cells assessed as increase in intracellular calcium level at 100 uM after 1 hr by fluorescence microplate reader; type: functional, cell-based
Sequence of Metabotropic glutamate receptor 2 (Rattus norvegicus) (P31421 19-872 limits assumed): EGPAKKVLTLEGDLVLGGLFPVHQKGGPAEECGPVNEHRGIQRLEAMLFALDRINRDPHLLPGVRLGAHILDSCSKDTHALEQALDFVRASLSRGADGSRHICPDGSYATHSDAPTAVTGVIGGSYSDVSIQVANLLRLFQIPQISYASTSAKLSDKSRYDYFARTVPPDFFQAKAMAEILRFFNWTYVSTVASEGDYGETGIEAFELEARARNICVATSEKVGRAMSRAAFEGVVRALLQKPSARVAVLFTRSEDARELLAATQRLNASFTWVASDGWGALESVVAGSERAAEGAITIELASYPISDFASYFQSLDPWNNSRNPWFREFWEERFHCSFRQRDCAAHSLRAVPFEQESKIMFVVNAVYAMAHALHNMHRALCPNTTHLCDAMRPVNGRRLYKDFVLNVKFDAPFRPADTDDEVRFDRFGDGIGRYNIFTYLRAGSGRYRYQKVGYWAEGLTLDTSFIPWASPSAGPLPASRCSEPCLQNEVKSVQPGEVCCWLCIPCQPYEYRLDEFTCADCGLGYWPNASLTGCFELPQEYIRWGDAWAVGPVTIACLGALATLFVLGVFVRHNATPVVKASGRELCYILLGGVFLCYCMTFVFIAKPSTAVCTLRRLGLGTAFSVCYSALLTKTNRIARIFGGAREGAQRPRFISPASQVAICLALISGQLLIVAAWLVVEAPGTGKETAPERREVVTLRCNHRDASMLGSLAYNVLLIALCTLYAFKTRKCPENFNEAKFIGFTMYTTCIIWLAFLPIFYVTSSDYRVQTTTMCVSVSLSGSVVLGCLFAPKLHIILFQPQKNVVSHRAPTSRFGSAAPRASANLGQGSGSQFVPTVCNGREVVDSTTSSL
Method in brief: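 Rat mGlu2 transiently electroporated into HEK293 cells with EAAC1. Fluo-4 AM loaded 1 h at 37 °C in HBSS with 2.5 mM probenecid. Agonist applied at 100 μM after 20 s of recording, with DCG-IV 100 μM as reference. Fluorescence read at ex 485/em 525 nm.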

[10] = target: T1, Metabotropic glutamate receptor 6; assay: Agonist activity at rat mGlu6 receptor expressed in HEK293 cells co-transfected with G-protein alpha and EAAC1 assessed as increase in intracellular inositol phosphate accumulation after 1 hr by scintillation counting; type: functional, cell-based; method in brief: as §5
[11] = target: Metabotropic glutamate receptor 4 (Rattus norvegicus) (UniProt P31423); assay: Agonist activity at rat mGlu4 receptor expressed in HEK293 cells co-transfected with G-protein alpha and EAAC1 assessed as increase in intracellular inositol phosphate accumulation at 100 uM after 1 hr by scintillation counting; type: functional, cell-based
Sequence of Metabotropic glutamate receptor 4 (Rattus norvegicus) (P31423 whole entry): as the sequence (P31423 whole entry) above

[12] = target: Metabotropic glutamate receptor 7 (Rattus norvegicus) (UniProt P35400); assay: (§8) Agonist activity at rat mGlu7 receptor expressed in HEK293 cells co-transfected with G-protein alpha and EAAC1 assessed as increase in intracellular inositol phosphate accumulation […] by scintillation counting; type: functional, cell-based
Method in brief: (§9)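 Rat mGlu7 was transiently electroporated into HEK293 cells with a chimeric Gα subunit and EAAC1 and grown in glutamate/glutamine-free medium. Cells were labelled overnight with ³H-myoinositol from 6 h post-transfection, and ambient glutamate was removed with glutamate-pyruvate transaminase. Agonist was applied for 30 min, then cells were lysed 1 h in cold 0.1 M formic acid. ³H-IP was isolated on Dowex resin and eluted with 4 M formate for scintillation counting, with IP normalised to IP plus membrane counts. Triplicate points.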

[13] = target: Metabotropic glutamate receptor 2 (Rattus norvegicus, UniProt P31421); assay: Agonist activity at rat mGlu2 receptor expressed in HEK293 cells assessed as increase in intracellular calcium level after 1 hr by fluorescence microplate reader; type: functional, cell-based; method in brief: as §2
[14] = organism: Rattus norvegicus; assay: Selectivity ratio of EC50 for rat mGlu8 receptor to EC50 for rat mGlu4 receptor
[15] = target: T4, Metabotropic glutamate receptor 7 (Rattus norvegicus, UniProt P35400); assay: as §6; type: functional, cell-based; method in brief: as §7
[16] = target: T4, Metabotropic glutamate receptor 7; assay: as §8; type: functional, cell-based; method in brief: as §9
[17] = target: Metabotropic glutamate receptor 8 (Rattus norvegicus) (UniProt P70579); assay: as §3; type: functional, cell-based; method in brief: as §2
Sequence of Metabotropic glutamate receptor 8 (Rattus norvegicus) (P70579 whole entry): as the sequence (P70579 whole entry) above

[18] = target: Metabotropic glutamate receptor 4 (Rattus norvegicus) (UniProt P31423); assay: as §4; type: functional, cell-based; method in brief: as §2
[19] = target: Metabotropic glutamate receptor 4 (Rattus norvegicus) (UniProt P31423); assay: Agonist activity at rat mGlu4 receptor expressed in HEK293 cells co-transfected with G-protein alpha and EAAC1 assessed as increase in intracellular inositol phosphate accumulation […] by scintillation counting in presence of DCG4; type: functional, cell-based

Sequence of Metabotropic glutamate receptor 5 (Rattus norvegicus) (P31424 21-1203 limits assumed): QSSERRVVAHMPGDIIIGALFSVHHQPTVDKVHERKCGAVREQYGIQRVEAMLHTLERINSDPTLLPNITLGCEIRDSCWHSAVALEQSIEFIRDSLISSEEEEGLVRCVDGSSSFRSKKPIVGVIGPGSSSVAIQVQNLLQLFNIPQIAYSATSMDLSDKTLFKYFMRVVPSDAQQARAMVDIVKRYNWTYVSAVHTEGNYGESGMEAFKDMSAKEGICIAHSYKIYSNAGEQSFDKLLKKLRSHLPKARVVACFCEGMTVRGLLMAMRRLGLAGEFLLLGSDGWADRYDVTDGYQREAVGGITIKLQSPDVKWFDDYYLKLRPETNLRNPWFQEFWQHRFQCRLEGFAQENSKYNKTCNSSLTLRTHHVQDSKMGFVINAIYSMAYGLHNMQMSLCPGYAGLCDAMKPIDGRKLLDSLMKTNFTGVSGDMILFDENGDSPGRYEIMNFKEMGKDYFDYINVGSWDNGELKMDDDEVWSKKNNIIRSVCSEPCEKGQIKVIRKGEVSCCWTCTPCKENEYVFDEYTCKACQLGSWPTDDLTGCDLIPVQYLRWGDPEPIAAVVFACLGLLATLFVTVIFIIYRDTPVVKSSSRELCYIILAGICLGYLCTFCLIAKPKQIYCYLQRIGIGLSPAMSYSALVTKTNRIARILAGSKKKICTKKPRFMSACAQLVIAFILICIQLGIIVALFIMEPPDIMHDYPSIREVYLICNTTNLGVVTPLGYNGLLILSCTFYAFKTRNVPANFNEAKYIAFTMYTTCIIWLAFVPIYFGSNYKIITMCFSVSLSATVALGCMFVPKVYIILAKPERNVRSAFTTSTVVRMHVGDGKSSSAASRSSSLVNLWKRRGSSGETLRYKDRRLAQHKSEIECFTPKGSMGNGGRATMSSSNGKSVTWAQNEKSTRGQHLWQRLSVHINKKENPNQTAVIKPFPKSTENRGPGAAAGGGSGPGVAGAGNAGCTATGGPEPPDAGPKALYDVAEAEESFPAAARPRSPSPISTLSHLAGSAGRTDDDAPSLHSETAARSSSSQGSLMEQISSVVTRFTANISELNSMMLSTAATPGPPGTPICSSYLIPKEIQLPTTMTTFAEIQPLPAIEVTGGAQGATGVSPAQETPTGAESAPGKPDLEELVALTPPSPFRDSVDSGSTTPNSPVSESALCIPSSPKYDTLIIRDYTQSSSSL

SMILES | EC50 [4] [µM] | EC50 [5] [µM] | EC50 [6] [µM] | EC50 [7] [µM] | EC50 [10] [µM] | other results
N[C@@H](CCP(=O)(O)CC(CC(=O)O)C(=O)O)C(=O)O (some centres undefined) | 3.5 | 2.4 | 38 | 4.6 | 115 | Activity [1]: inactive; Activity [2]: inactive; EC50 [3]: 42 µM; Activity [8]: inactive; Activity [9]: inactive
N[C@@H](CCP(=O)(O)C(CC(=O)O)CP(=O)(O)O)C(=O)O (some centres undefined) |  |  |  |  |  | Activity [11]: 33%
N[C@@H](CCP(=O)(O)CC(=O)O)C(=O)O | 2.7 | 7.4 | 0.91 | 2.4 | 131 | Activity [1]: inactive; Activity [2]: inactive; EC50 [3]: > 100 µM; Activity [12]: inactive; EC50 [13]: 57 µM; Activity [8]: inactive; Activity [9]: Active
N[C@@H](CCP(=O)(O)C(O)C1CC1C(=O)O)C(=O)O (single isomer, unassigned) |  |  | 91 | 18 |  | 
N[C@@H](CCP(=O)(O)CC(Cl)C(=O)O)C(=O)O (some centres undefined) | 8.3 | 1 | 8.1 | 3.8 |  | Activity [1]: inactive; Activity [2]: inactive; EC50 [3]: 8.9 µM; Ratio EC50 [14]: 8; EC50 [13]: 49 µM; EC50 [15]: > 100 µM; Activity [9]: Active
N[C@H](C(=O)O)C1[C@@H](C(=O)O)[C@@H]1C(=O)O (some centres undefined) |  |  |  |  |  | EC50 [13]: 0.045 µM
CC(CP(=O)(O)CC[C@H](N)C(=O)O)C(=O)O (some centres undefined) |  |  | 53 | 12.1 |  | 
NC(CP(=O)(O)CCC(=O)O)C(=O)O (centres undefined) |  |  |  |  |  | Activity [11]: inactive
N[C@@H](CCP(=O)(O)CC1CCOC1=O)C(=O)O (some centres undefined) | > 100 | 123 |  |  |  | 
N[C@@H](CCP(=O)(O)C(CC(=O)O)C(F)(F)F)C(=O)O (some centres undefined) |  |  |  | 26 |  | 
N[C@@]1(C(=O)O)C[C@H](C(=O)O)[C@H](C(=O)O)C1 |  |  | 5.1 | 1.74 | 10.6 | EC50 [16]: 280 µM
N[C@@H](CCCP(=O)(O)CCC(=O)O)C(=O)O |  |  |  |  |  | Activity [17]: inactive; Activity [18]: inactive
N[C@@H](CCP(=O)(O)CCP(=O)(O)O)C(=O)O |  |  | 48 | 88 |  | 
N[C@@H](CCP(=O)(O)/C=C/C(=O)O)C(=O)O | 5.1 | 1 | 7.2 | 3 |  | Activity [1]: inactive; Activity [2]: inactive; EC50 [3]: 1.1 µM; EC50 [13]: 6.7 µM; EC50 [15]: 43 µM; Activity [9]: Active
NC(CCP(=O)(O)CCCCC(=O)O)C(=O)O (centres undefined) |  |  |  |  |  | Activity [11]: inactive
N[C@@H](CCP(=O)(O)CCC(=O)O)C(=O)O | 6.6 | 6.15 | 7.8 |  | 31 | Activity [1]: inactive; Activity [2]: inactive; EC50 [3]: 6.7 µM; EC50 [15]: 89 µM
N[C@@H](CCP(=O)(O)C(CC(=O)O)CC(=O)O)C(=O)O |  |  |  | 114 |  | 
N[C@@H](CCP(=O)(O)CCCC(=O)O)C(=O)O | 18 | 8.5 | 19 | 11.4 | > 100 | Activity [1]: inactive; Activity [2]: inactive; EC50 [3]: 44 µM; Activity [8]: inactive; Activity [9]: inactive
N[C@@H](CCP(=O)(O)C(O)C(=O)O)C(=O)O (some centres undefined) | 2.9 | 7.2 |  |  |  | 
N[C@@H](CCP(=O)(O)O)C(=O)O | 0.3 | 0.13 | 0.24 | 0.096 | 3.3 | EC50 [3]: 1 µM; EC50 [16]: 306 µM; EC50 [15]: 249 µM
N[C@H](CCP(=O)(O)CCC(=O)O)C(=O)O |  |  | 58 | 17 | 99 | 
N[C@@H](CCP(=O)(O)C1COC(=O)C1)C(=O)O (some centres undefined) | > 100 | 141 |  |  |  | 
NC(CCP(=O)(O)C(CC(=O)O)C(=O)O)C(=O)O (centres undefined) |  |  |  | 47 | 113 | 
NC(CCP(=O)(O)CCC(=O)O)C(=O)O (racemic) |  |  | 20 | 7.1 | 32 | Activity [19]: Dose-dependent effect; EC50 [13]: 52 µM; Activity [9]: Active
N[C@@H](CCP(=O)(O)CC(CCO)C(=O)O)C(=O)O (some centres undefined) | 76 | 20 |  |  |  | 
N[C@@H](CCC[PH](=O)O)C(=O)O | 73 | 209 |  |  |  | 
C/C(=C\C(=O)O)C(O)P(=O)(O)CC[C@H](N)C(=O)O (some centres undefined) |  |  |  |  |  | Activity [11]: inactive
